Assay results: ChEMBL document CHEMBL1154720, “Synthesis and biological evaluation of novel 4-hydroxybenzaldehyde derivatives as tyrosinase inhibitors” (Eur J Med Chem, 2010)

How the values were obtained:
Tyrosinase [1] = target: T1, Tyrosinase (Agaricus bisporus, UniProt O42713); test: Inhibition of mashroom tyrosinase assessed as oxidation of L-DOPA by spectrophotometry
T1 sequence (O42713 whole entry): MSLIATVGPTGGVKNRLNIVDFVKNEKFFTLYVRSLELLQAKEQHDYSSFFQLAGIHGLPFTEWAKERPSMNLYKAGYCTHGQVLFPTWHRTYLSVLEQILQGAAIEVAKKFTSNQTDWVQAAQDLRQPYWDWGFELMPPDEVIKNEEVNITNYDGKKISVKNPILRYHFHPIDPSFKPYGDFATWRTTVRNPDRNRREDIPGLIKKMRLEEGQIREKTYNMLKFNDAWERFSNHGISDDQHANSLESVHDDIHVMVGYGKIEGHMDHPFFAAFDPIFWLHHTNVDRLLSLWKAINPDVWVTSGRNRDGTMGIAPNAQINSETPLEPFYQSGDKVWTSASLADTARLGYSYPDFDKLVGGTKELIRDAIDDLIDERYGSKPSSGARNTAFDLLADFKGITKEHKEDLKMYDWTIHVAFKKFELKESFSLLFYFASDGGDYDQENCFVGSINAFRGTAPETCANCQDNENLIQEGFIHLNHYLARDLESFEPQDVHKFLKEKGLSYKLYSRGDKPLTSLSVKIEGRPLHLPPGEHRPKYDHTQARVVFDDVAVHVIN
In short: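 Mushroom tyrosinase diphenolase activity with L-DOPA as substrate. Compounds dissolved in DMSO and diluted with phosphate buffer pH 6.8, final DMSO 2.0%. Thirty units of enzyme pre-incubated with compound in 50 mM phosphate buffer (pH 6.8) for 10 min at 25 °C. Triplicate per concentration. IC50 interpolated from log concentration–inhibition curves (at least eight points), mean of three experiments.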

Tyrosinase [2] = target: T1, Tyrosinase; test: Inhibition of mushroom tyrosinase assessed as oxidation of L-DOPA by Lineweaver-Burke plot analysis
In short: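 Kinetics use the same pre-incubation (10 min, 25 °C, 50 mM phosphate pH 6.8) and measurement time as the IC50 assay, with three inhibitor concentrations per compound including zero and L-DOPA varied. Initial velocity taken from absorbance change over time. Lineweaver–Burk plots were drawn, and KI was obtained from a secondary plot of intercept versus inhibitor concentration.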

Mus musculus = test: Toxicity in mouse at 1600 mg/kg/day, po measured for 20 days; format: organism-based; parameters: route oral; settings: in vivo, 480 h
In short: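 Ten specific-pathogen-free mice, 4 weeks old, acclimated for one week at 20 ± 2 °C and 50 ± 10% relative humidity, weighing 20 ± 2 g. Mice were fasted 4 h, then given a single oral gavage in carboxymethyl cellulose (10 ml/kg; dosing solution 160 mg/ml). Vehicle served as negative control. Clinical signs and mortality were followed 20 days, then organs were examined at autopsy.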

SMILES	IC50 (Tyrosinase [1])	Ki (Tyrosinase [2])	Activity (Mus musculus)
CCC(C)C(NC(=O)COc1ccc(C=O)cc1)C(=O)OC (stereo not drawn)	460 µM		
COC(=O)C(Cc1c[nH]c2ccccc12)NC(=O)COc1ccc(C=O)cc1 (stereo not drawn)	110 µM	54 µM	
COC(=O)C(C)NC(=O)COc1ccc(C=O)cc1 (stereo not drawn)	160 µM	125 µM	
COCCOc1ccc(C=O)cc1	660 µM		
COC(=O)CNC(=O)COc1ccc(C=O)cc1	170 µM	117 µM	
CCOP(=O)(OCC)OCCOc1ccc(C=O)cc1	550 µM		
O=Cc1ccc(OCCOP(=O)(O)O)cc1	820 µM		
O=Cc1ccc(OCC2CO2)cc1 (stereo not drawn)	590 µM		
COP(=O)(OC)OCCOc1ccc(C=O)cc1	59 µM	36.8 µM	Non-toxic

Continued by falling IC50 (Tyrosinase [1]), values first:

IC50 (Tyrosinase [1])	Ki (Tyrosinase [2])	SMILES	Activity (Mus musculus)
3260 µM		CCCCOCCOc1ccc(C=O)cc1	
2550 µM		O=Cc1ccc(OCCO)cc1	
1650 µM		COC(=O)C(CC(C)C)NC(=O)COc1ccc(C=O)cc1 (stereo not drawn)	
1260 µM		O=Cc1ccc(OCC(O)CO)cc1 (stereo not drawn)	
900 µM		COCCOCCOc1ccc(C=O)cc1	
760 µM		COC(=O)C1CCCN1C(=O)COc1ccc(C=O)cc1 (stereo not drawn)	
750 µM		COCC(O)COc1ccc(C=O)cc1 (stereo not drawn)	
620 µM		O=Cc1ccc(OCCOC(=O)CCC(=O)O)cc1	
620 µM		COCCCCOc1ccc(C=O)cc1	
480 µM		COC(=O)C(Cc1ccccc1)NC(=O)COc1ccc(C=O)cc1 (stereo not drawn)	
400 µM		COC(=O)C(CCSC)NC(=O)COc1ccc(C=O)cc1 (stereo not drawn)	
370 µM		O=Cc1ccc(OCOCCO)cc1	
270 µM		O=Cc1ccc(OCOC(CO)CO)cc1	
220 µM		COC(=O)C(Cc1ccc(O)cc1)NC(=O)COc1ccc(C=O)cc1 (stereo not drawn)	
